# Results reported in ChEMBL document CHEMBL1123730, “Synthesis and pharmacological evaluation of a new class of 2-(2-aminothiazol-4-yl)-2-hydrazonoacetamido cephalosporins” (J Med Chem, 1987).
# How the values were obtained:
# [1] = Distribution (50 mg/kg) was determined in kidney 120 min after intramuscular administration; type: ADME, organism-based; conditions: im, read-out: Tissue distribution
# Outline: (§1)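 Wistar rats (200-250 g, groups of five) given 50 mg/kg in sterile water iv or im; killed at set times, lung, liver and kidney homogenized in 0.1 M pH 7.3 phosphate buffer (tissue:buffer 1:5). Drug assayed by agar diffusion on Nutrient Agar with E. coli ATCC 10536 (37 °C, 18 h); standards in phosphate buffer; detection limit 0.5 μg/mL; mean ± SEM.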
# [2] = Distribution (50 mg/kg) was determined in kidney 120 min after intravenous administration; type: ADME, organism-based; conditions: in vivo, 2 h; outline: as §1
# [3] = Distribution (50 mg/kg) was determined in kidney 15 min after intramuscular administration; type: ADME, organism-based; conditions: im, read-out: Tissue distribution; outline: as §1
# [4] = Distribution (50 mg/kg) was determined in kidney 30 min after intramuscular administration; type: ADME, organism-based; conditions: im, read-out: Tissue distribution; outline: as §1
# [5] = Distribution (50 mg/kg) was determined in kidney 30 min after intravenous administration; type: ADME, organism-based; conditions: read-out: Tissue distribution; outline: as §1
# [6] = Distribution (50 mg/kg) was determined in kidney 5 min after intravenous administration; type: ADME, organism-based; conditions: read-out: Tissue distribution; outline: as §1
# [7] = Distribution (50 mg/kg) was determined in liver 120 min after intramuscular administration; type: ADME, organism-based; conditions: im, read-out: Tissue distribution; outline: as §1
# [8] = Distribution (50 mg/kg) was determined in liver 120 min after intravenous administration; type: ADME, organism-based; conditions: read-out: Tissue distribution; outline: as §1
# [9] = Distribution (50 mg/kg) was determined in liver 15 min after intravenous administration; type: ADME, organism-based; conditions: read-out: Tissue distribution; outline: as §1
# [10] = Distribution (50 mg/kg) was determined in liver 30 min after intravenous administration; type: ADME, organism-based; conditions: read-out: Tissue distribution; outline: as §1
# [11] = Distribution (50 mg/kg) was determined in liver 5 min after intramuscular administration; type: ADME, organism-based; conditions: in vivo, im; outline: as §1
# [12] = Distribution (50 mg/kg) was determined in liver 60 min after intramuscular administration; type: ADME, organism-based; conditions: im, read-out: Tissue distribution; outline: as §1
# [13] = Distribution (50 mg/kg) was determined in liver 60 min after intravenous administration; type: ADME, organism-based; conditions: read-out: Tissue distribution; outline: as §1
# [14] = Distribution (50 mg/kg) was determined in lung 30 min after intramuscular administration; type: ADME, organism-based; conditions: im, read-out: Tissue distribution; outline: as §1
# [15] = Distribution (50 mg/kg) was determined in lung 30 min after intravenous administration; type: ADME, organism-based; conditions: read-out: Tissue distribution; outline: as §1
# [16] = Distribution (50 mg/kg) was determined in lung 5 min after intravenous administration; type: ADME, organism-based; conditions: read-out: Tissue distribution; outline: as §1
# [17] = Distribution (50 mg/kg) was determined in lung 60 min after intramuscular administration; type: ADME, organism-based; conditions: im, read-out: Tissue distribution; outline: as §1
# [18] = Serum level was determined at 15 min after intramuscular administration of 50 mg/kg in rats; type: ADME, organism-based; set-up: dose 50 mg/kg, route intramuscular; conditions: rat, im, read-out: Serum level
# Outline: (§2)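 Dose 50 mg/kg in sterile water, iv or im, to Wistar rats 200-250 g, five per time point; killed at set intervals, blood centrifuged for serum. Antibiotic measured by agar diffusion on Nutrient Agar with E. coli ATCC 10536 (37 °C, 18 h), standards diluted in serum; detection limit 1 μg/mL. Mean ± SEM of five rats.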
# [19] = Serum level was determined at 30 min after intramuscular administration of 50 mg/kg in rats; type: ADME, organism-based; set-up: dose 50 mg/kg, route intramuscular; conditions: rat, im, read-out: Serum level; outline: as §2
# [20] = Serum level was determined at 360 min after intramuscular administration of 50 mg/kg in rats; type: ADME, organism-based; set-up: dose 50 mg/kg, route intramuscular; conditions: rat, im, read-out: Serum level; outline: as §2
# [21] = Serum level was determined at 5 min after intramuscular administration of 50 mg/kg in rats; type: ADME, organism-based; set-up: dose 50 mg/kg, route intramuscular; conditions: rat, im, read-out: Serum level; outline: as §2
# [22] = Serum level was determined at 60 min after an intravenous administration of 50 mg/kg in rats; type: ADME, organism-based; set-up: dose 50 mg/kg, route intravenous; conditions: rat, read-out: Serum level; outline: as §2
# [23] = Serum level was determined at 120 min after an intravenous administration of 50 mg/kg in rats; type: ADME, organism-based; set-up: dose 50 mg/kg, route intravenous; conditions: rat, read-out: Serum level; outline: as §2
# Alcaligenes [24] = experiment: Geometrical average of minimum bactericidal concentration was determined in isosensitest broth against Alcaligenes; type: functional
# Alcaligenes [25] = experiment: Geometrical average of minimum inhibitory concentration was determined in isosensitest broth against Alcaligenes; type: functional
# Escherichia coli [26] = experiment: Geometrical average of minimum inhibitory concentration was determined in isosensitest broth against Escherichia coli; type: functional
# Escherichia coli [27] = experiment: In vivo protective dose was determined in infected swiss mice (120/strain) infected ip with Escherichia coli ISM with an inoculum size-0.5 mL of 10 E6 CFU/mL of suspension. Activity in range of 0.90-2.34; type: functional
# Enterobacter [28] = experiment: Geometrical average of minimum bactericidal concentration was determined in isosensitest broth against Enterobacter; type: functional
# Enterobacter [29] = experiment: Geometrical average of minimum inhibitory concentration was determined in isosensitest broth against Enterobacter; type: functional
# Klebsiella [30] = experiment: Geometrical average of minimum bactericidal concentration was determined in isosensitest broth against Klebsiella; type: functional
# Klebsiella [31] = experiment: Geometrical average of minimum inhibitory concentration was determined in isosensitest broth against Klebsiella; type: functional
# Klebsiella pneumoniae [32] = experiment: Minimum inhibitory concentration against Klebsiella pneumoniae 102; type: functional
# Pseudomonas [33] = experiment: Geometrical average of minimum bactericidal concentration was determined in isosensitest broth against Pseudomonas; type: functional
# Pseudomonas [34] = experiment: Geometrical average of minimum inhibitory concentration was determined in isosensitest broth against Pseudomonas; type: functional
# Proteus [35] = experiment: Geometrical average of minimum bactericidal concentration was determined in isosensitest broth against Proteus; type: functional, Proteus sp.
# Proteus [36] = experiment: Geometrical average of minimum inhibitory concentration was determined in isosensitest broth against Proteus; type: functional, Proteus sp.
# Sarcina [37] = experiment: Geometrical average of minimum bactericidal concentration was determined in isosensitest broth against Sarcina; type: functional
# Sarcina [38] = experiment: Geometrical average of minimum inhibitory concentration was determined in isosensitest broth against Sarcina; type: functional
# Salmonella [39] = experiment: Geometrical average of minimum bactericidal concentration was determined in isosensitest broth against Salmonella; type: functional
# Salmonella [40] = experiment: Geometrical average of minimum inhibitory concentration was determined in isosensitest broth against Salmonella; type: functional
# Salmonella typhimurium = experiment: In vivo protective dose was determined in infected swiss mice (120/strain) infected ip with Salmonella Typhimurium T.O. with an inoculum size-0.5 mL of 10 E6 CFU/mL of suspension. Activity in range of 5.47-15.81; type: functional, Salmonella enterica subsp. enterica serovar Typhimurium; conditions: Salmonella enterica
# Streptococcus [41] = experiment: Geometrical average of minimum bactericidal concentration was determined in isosensitest broth against Streptococcus; type: functional
# Streptococcus [42] = experiment: Geometrical average of minimum inhibitory concentration was determined in isosensitest broth against Streptococcus; type: functional
# Staphylococcus aureus = experiment: Geometrical average of minimum inhibitory concentration was determined in isosensitest broth against Staphylococcus (P); type: functional
# Serratia [43] = experiment: Geometrical average of minimum inhibitory concentration was determined in isosensitest broth against Serratia; type: functional
# Staphylococcus = experiment: Geometrical average of minimum bactericidal concentration was determined in isosensitest broth against Staphylococcus (10); type: functional
# Serratia [44] = experiment: Geometrical average of minimum bactericidal concentration was determined in isosensitest broth against Serratia; type: functional
# [45] = Geometrical average of minimum inhibitory concentration was determined in isosensitest broth against gram-negative strains.; type: functional
# Bacillus = experiment: Geometrical average of minimum inhibitory concentration was determined in isosensitest broth against Bacillus; type: functional
# [46] = Distribution (50 mg/kg) was determined in liver 30 min after intramuscular administration; type: ADME, organism-based; conditions: im, read-out: Tissue distribution; outline: as §1
# Klebsiella pneumoniae [47] = experiment: In vivo protective dose was determined in infected swiss mice (120/strain) infected ip with Klebsiella pneumoniae 102 with an inoculum size-0.5 mL of 10 E5 CFU/mL of suspension. Activity in range of 10.47-22.94
smiles,measurement,setting,value
Cn1nnnc1SCC1=C(C(=O)O)N2C(=O)[C@@H](NC(=O)/C(=N/N)c3csc(N)n3)[C@H]2SC1,concentration at 2 h,[1],10200 ng/g
same,Tissue distribution,[2],Undetectable
same,concentration at 0.25 h,[3],25100 ng/g
same,concentration at 0.5 h,[4],36200 ng/g
same,concentration at 0.5 h,[5],19600 ng/g
same,concentration at 5 min,[6],107000 ng/g
same,concentration at 2 h,[7],5270 ng/g
same,concentration at 2 h,[8],≤ 5000 ng/g
same,concentration at 0.25 h,[9],25800 ng/g
same,concentration at 0.5 h,[10],18800 ng/g
same,Tissue distribution,[11],Undetectable
same,concentration at 1 h,[12],15100 ng/g
same,concentration at 1 h,[13],9220 ng/g
same,concentration at 0.5 h,[14],12200 ng/g
same,concentration at 0.5 h,[15],8970 ng/g
same,concentration at 5 min,[16],26400 ng/g
same,concentration at 1 h,[17],7660 ng/g
same,concentration at 0.25 h,[18],86200 ng/mL
same,concentration at 0.5 h,[19],96200 ng/mL
same,concentration at 6 h,[20],3430 ng/mL
same,concentration at 5 min,[21],34600 ng/mL
same,concentration at 1 h,[22],52500 ng/mL
same,concentration at 2 h,[23],20500 ng/mL
same,MBC,Alcaligenes [24],12.5 µg/mL
same,MIC,Alcaligenes [25],8.83 µg/mL
same,MIC,Escherichia coli [26],0.6 µg/mL
same,ED50,Escherichia coli [27],1.45 mg/kg
same,MBC,Enterobacter [28],3.12 µg/mL
same,MIC,Enterobacter [29],1.96 µg/mL
same,MBC,Klebsiella [30],2.78 µg/mL
same,MIC,Klebsiella [31],1.17 µg/mL
same,MIC,Klebsiella pneumoniae [32],1.56 µg/mL
same,MBC,Pseudomonas [33],> 100 µg/mL
same,MIC,Pseudomonas [34],> 100 µg/mL
same,MBC,Proteus [35],2.45 µg/mL
same,MIC,Proteus [36],1.08 µg/mL
same,MBC,Sarcina [37],2.21 µg/mL
same,MIC,Sarcina [38],1.56 µg/mL
same,MBC,Salmonella [39],1.79 µg/mL
same,MIC,Salmonella [40],0.86 µg/mL
same,ED50,Salmonella typhimurium,9.3 mg/kg
same,MBC,Streptococcus [41],70.7 µg/mL
same,MIC,Streptococcus [42],25 µg/mL
same,MIC,Staphylococcus aureus,35.3 µg/mL
same,MIC,Serratia [43],1.75 µg/mL
same,MBC,Staphylococcus,11.3 µg/mL
same,MBC,Serratia [44],3.12 µg/mL
same,MIC,[45],1.74 µg/mL
same,MIC,Bacillus,42 µg/mL
same,concentration at 0.5 h,[46],22100 ng/g
same,ED50,Klebsiella pneumoniae [47],15.5 mg/kg
